Assay results: ChEMBL document CHEMBL1629687, “Minigenome-based reporter system suitable for high-throughput screening of compounds able to inhibit Ebolavirus replication and/or transcription” (Antimicrob Agents Chemother, 2010)

What was measured:
[1] = Cytotoxicity against african green monkey COS1 cells assessed as reduction in cell viability after 32 hrs by luminescent assay; type: cell-based, COS-1; settings: chlorocebus aethiops, read-out: INH
Summary of the method: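 Parallel plates of batch-transfected COS-1 cells received the same compounds in DMSO (10 μM final). Cell viability was measured with the CellTiter-Glo luminescent assay to flag cytotoxicity.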

[2] = system: Ebolavirus; assay: Antiviral activity against Ebolavirus infected in african green monkey COS1 cells assessed as inhibition of viral replication after 32 hrs by luciferase reporter gene assay; type: functional, COS-1
Summary of the method: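 Ebola minigenome assay, not live virus: COS-1 cells in suspension were batch-transfected with minireplicon and NP/VP35/L support plasmids, then plated in 96-well format. Compounds in DMSO were added at 10 μM final; DMSO-only wells served as controls. Luciferase was read after 32 h. Percent inhibition = 1 − (compound-well signal / mean DMSO-well signal) × 100.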

| SMILES | cytotoxicity at 32 h [1] | inhibition (INH) [2] |
| --- | --- | --- |
| CC[C@H]1CN2CCc3cc(OC)c(OC)cc3[C@@H]2C[C@@H]1C[C@H]1NCCc2cc(O)c(OC)cc21.Cl.Cl [CEPHAELINE DIHYDROCHLORIDE] | 14% | 99% |
| COc1cccc2c1C(=O)c1c(O)c3c(c(O)c1C2=O)C[C@@](O)(C(=O)CO)C[C@@H]3O[C@H]1C[C@H](N)[C@H](O)[C@H](C)O1.Cl [DOXORUBICIN HYDROCHLORIDE] | 25% | 97% |
| Cc1c2ccncc2c(C)c2c1[nH]c1ccccc12 [ELLIPTECINE] | 8% | 99% |
| CC[C@H]1CN2CCc3cc(OC)c(OC)cc3[C@@H]2C[C@@H]1C[C@H]1NCCc2cc(OC)c(OC)cc21.Cl.Cl [EMETINE HYDROCHLORIDE] | 3% | 99% |
| O=C1C=C2C(=CCOC2O)O1 (configuration not stated) [PATULIN] | 20% | 89% |
| CC[C@@H](C(=O)[C@@H](C)[C@@H](O)[C@H](C)[C@@H]1O[C@@H]([C@@H](CC)C(=O)O)CC[C@@H]1C)[C@H]1O[C@]2(C=C[C@@H](O)[C@]3(CC[C@@](C)([C@H]4CC[C@](O)(CC)[C@H](C)O4)O3)O2)[C@H](C)C[C@@H]1C [SALINOMYCIN] | 17% | 86% |
